{
  "source": "paper PMC10757425",
  "about": "(Toxicology, 2023)",
  "key": {"[1]": {"conditions": "45-day study, female rats; ref Aqil et al., 2014; cited from earlier work"}, "[2]": {"system": "rats", "conditions": "developmental exposure via the maternal diet, ref Boix et al., 2010; cited from earlier work"}, "[3]": {"conditions": "administered orally with corn oil; ref Rostami and Juhasz, 2011; cited from earlier work"}, "[4]": {"experiment": "OH-PCB disposition in serum and tissues by GC-MS/MS", "format": "in vivo, Sprague-Dawley rats", "conditions": "for detection in serum, brain, liver, and lung / rank order of levels across serum and tissues: male rats, 28 days of 4-52 implant exposure", "summary_of_the_method": "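Male Sprague-Dawley rats received a subcutaneous polymeric implant (1.3 ± 0.1 mg/g body weight) on the back at PND 28, loaded at 0, 1, 5 or 10% (w/w) test compound, for 28 days. Tissues (n=8/group) were homogenized in 2-propanol and liquid-liquid extracted, with surrogate-recovery and internal-standard correction. LOD came from sham tissues (mean + t0.01 × SD).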"}, "[5]": {"system": "Sprague-Dawley rats", "experiment": "Y-maze", "format": "in vivo"}, "[6]": {"experiment": "In vivo exposure dosimetry: 4-52 remaining in retrieved subcutaneous implants", "parameters": "species or system Sprague-Dawley rats", "conditions": "for In vivo exposure: 4-52 remaining in the implant / In vivo exposure: 4-52 remaining in the implant (%): subcutaneous implant, 28 days, male rats", "summary_of_the_method": "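Male rats carried s.c. implants (0, 1, 5 or 10% w/w; 1.3 ± 0.1 mg/g bw) from PND 28 for 28 days. Retrieved implants were dissolved in 10 mL DCM, diluted 3-fold and read by UV/Vis at 285 nm against a matrix-matched calibration curve. Internal dose was taken as total load minus remaining amount, assuming 100% bioavailability.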"}, "[7]": {"system": "Sprague-Dawley rats", "experiment": "Elevated Plus Maze", "format": "in vivo"}, "[8]": {"system": "Sprague-Dawley rats", "experiment": "Hole Board Test", "format": "in vivo", "summary_of_the_method": "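Implant-exposed rats (n=15/group) were tested blind on exposure days 24–28. Each rat was released centrally for 5 min. Distance and head dips (ears passing through a hole) were video-tracked. Analysis: one-way ANOVA with Fisher's LSD; mean ± SD.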"}, "[9]": {"system": "Sprague-Dawley rats", "experiment": "Histopathology", "format": "in vivo", "conditions": "for prevalence of minimal liver inflammation (% of evaluated slides): sham 37.5%", "summary_of_the_method": "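After 28 days of implant exposure, brain, accessory lobe of right lung and left lateral liver lobe were formalin-fixed and H&E stained (8 rats/group, 2 per cohort, random). A veterinary pathologist scored brain regions (prefrontal cortex, striatum, hippocampus, cerebellum) and lung and liver for inflammation (any immune cells), hemorrhage, edema, necrosis, apoptosis and morphology. Brain was also scored for gliosis; lung and liver for extramedullary hematopoiesis.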"}, "[10]": {"system": "Sprague-Dawley rats", "experiment": "Open Field Test", "format": "in vivo", "conditions": "between the groups at any time epoch, two-way ANOVA", "summary_of_the_method": "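Implant-exposed rats (n=15/group) were tested blind during exposure days 24–28. The opaque rectangular arena (~5000 cm2, 50 cm walls) was divided into central and outer zones. Each rat started in the center and explored freely for 30 min on two consecutive days. Overhead video tracking recorded distance travelled in 5-min epochs. Analysis: two-way ANOVA.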"}, "[11]": {"experiment": "General toxicity assessment", "format": "in vivo, Sprague-Dawley rats", "summary_of_the_method": "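Rats arrived at 21 days old and were acclimated 7 days. At PND 28, under isoflurane with 1 mg/kg s.c. meloxicam, they received s.c. implants with 0, 1, 5 or 10% w/w test compound (1.3 ± 0.1 mg/g bw), n=15/group. Surgical site and behaviour were checked daily for 5 days. At PND 56, blood was taken by cardiac puncture, rats were perfused with cold PBS and organs harvested.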"}, "[12]": {"experiment": "In vitro release from polymeric implants", "conditions": "after 28 days"}, "[13]": {"conditions": "rats, dip-coated implants; ref Aqil et al. (2014); cited from earlier work"}},
  "note": "“Also recorded” adds a separate entry of the source.",
  "data": [
    {"smiles": "Clc1cc(Cl)c(-c2cc(Cl)c(Cl)cc2Cl)cc1Cl", "note": "[PCB 153]", "values": [
      {"measurement": "released from polymeric implants in vivo", "setting": "[1]", "result": 73, "unit": "%"}
    ]},
    {"smiles": "Clc1ccc(Cl)c(-c2cc(Cl)ccc2Cl)c1", "note": "[PCB 52, 2,2’,5,5’-Tetrachlorobiphenyl]", "values": [
      {"measurement": "Y-maze performance", "setting": "[2]", "result": "did not affect"},
      {"measurement": "motor coordination", "setting": "[2]", "result": "impaired"},
      {"measurement": "oral bioavailability rate", "setting": "[3]", "result": 52.9, "unit": "%"}
    ]},
    {"smiles": "Oc1cc(Cl)c(-c2cc(Cl)c(O)cc2Cl)cc1Cl", "note": "[4,4’-52, 4,4’-dihydroxy-2,2’,5,5’-tetrachlorobiphenyl]", "values": [
      {"measurement": "detection in the brain", "setting": "[4]; after 4-52 implant exposure", "result": "only found in the medium and high-dose groups"},
      {"measurement": "detection in the lung", "setting": "[4]; after 4-52 implant exposure", "result": "detected"},
      {"measurement": "presence in the serum and liver", "setting": "[4]; after 4-52 implant exposure", "result": "present in the serum and liver from all exposure groups"},
      {"measurement": "detection in serum, brain, liver, and lung", "setting": "[4]", "result": "detected"},
      {"measurement": "rank order of levels across serum and tissues", "setting": "[4]", "result": "serum > lung > liver > brain"}
    ]},
    {"smiles": "Oc1cc(Cl)c(-c2cc(Cl)ccc2Cl)cc1Cl", "note": "[4-52, 2,2’,5,5’-tetrachlorobiphenyl-4-ol]", "values": [
      {"measurement": "Y-maze percentage of spontaneous alternation", "setting": "[5]; all exposure groups, one-way ANOVA, p = 0.262", "result": "no significant changes; also recorded: did not affect"},
      {"measurement": "Y-maze total distance traveled", "setting": "[5]; all exposure groups, one-way ANOVA, p = 0.300", "result": "no significant changes"},
      {"measurement": "Y-maze number of total entries", "setting": "[5]; all exposure groups, one-way ANOVA, p = 0.342", "result": "no significant changes"},
      {"measurement": "Y-maze total distance traveled", "setting": "[5]; medium-exposed group vs sham, post hoc Fisher’s LSD, p = 0.067", "result": "trend to decrease; also recorded: trend of a decrease"},
      {"measurement": "Y-maze total number of entries", "setting": "[5]; medium-exposed group vs sham, post hoc Fisher’s LSD, p = 0.087", "result": "trend to decrease; also recorded: trend of a decrease"},
      {"measurement": "In vivo exposure: 4-52 remaining in the implant", "setting": "[6]; High group, 10% load", "result": "0.80 ± 0.40", "unit": "mg"},
      {"measurement": "In vivo exposure: 4-52 remaining in the implant (%)", "setting": "[6]; High group, 10% load", "result": "6.9 ± 3.1", "unit": "%"},
      {"measurement": "In vivo exposure: 4-52 remaining in the implant", "setting": "[6]; Low group, 1% load", "result": "0.06 ± 0.02", "unit": "mg"},
      {"measurement": "In vivo exposure: 4-52 remaining in the implant (%)", "setting": "[6]; Low group, 1% load", "result": "5.8 ± 2.3", "unit": "%"},
      {"measurement": "In vivo exposure: 4-52 remaining in the implant", "setting": "[6]; Medium group, 5% load", "result": "0.40 ± 0.20", "unit": "mg"},
      {"measurement": "In vivo exposure: 4-52 remaining in the implant (%)", "setting": "[6]; Medium group, 5% load", "result": "6.3 ± 2.8", "unit": "%"},
      {"measurement": "4-52 left in the implants after in vivo exposure", "setting": "[6]; after 28 days of exposure, range over loads", "result": "5.8-6.9%"},
      {"measurement": "levels in serum and tissues versus 4-52 dose", "setting": "[4]; all compartments", "result": "increased with increasing 4-52 doses"},
      {"measurement": "detection in serum, brain, liver, and lung", "setting": "[4]", "result": "detected"},
      {"measurement": "rank order of levels across serum and tissues", "setting": "[4]", "result": "serum >> liver > lung > brain"},
      {"measurement": "Elevated Plus Maze time in the open arm", "setting": "[7]; high group, did not reach statistical significance, p = 0.076", "result": "marginally increased"},
      {"measurement": "Elevated Plus Maze time in the enclosed arm", "setting": "[7]; high-exposed group vs sham, post hoc Fisher’s LSD, p = 0.043", "result": "significantly decreased"},
      {"measurement": "Elevated Plus Maze distance traveled in the enclosed arm", "setting": "[7]; medium exposed group, post hoc Fisher’s LSD, p = 0.097", "result": "trend of reduction; also recorded: decreased"},
      {"measurement": "Hole Board Test total distance traveled", "setting": "[8]; exposed vs sham groups, one-way ANOVA, p = 0.297", "result": "no significant differences"},
      {"measurement": "Hole Board Test number of head dipping", "setting": "[8]; exposed vs sham groups, one-way ANOVA, p = 0.433", "result": "no significant differences; also recorded: did not affect"},
      {"measurement": "Hole Board Test total distance traveled", "setting": "[8]; medium-exposed rats, post hoc Fisher’s LSD, p = 0.071", "result": "slightly reduced; also recorded: trend of a decrease"},
      {"measurement": "histopathological evaluation of brain and lung", "setting": "[9]; exposed or sham rats, 28 days", "result": "no overt treatment-specific lesions"},
      {"measurement": "prevalence of minimal liver inflammation (% of evaluated slides)", "setting": "[9]; high dose group", "result": 75, "unit": "%"},
      {"measurement": "prevalence of minimal liver inflammation (% of evaluated slides)", "setting": "[9]; low dose group", "result": 12.5, "unit": "%"},
      {"measurement": "prevalence of minimal liver inflammation (% of evaluated slides)", "setting": "[9]; medium dose group", "result": 25, "unit": "%"},
      {"measurement": "Open Field Test locomotor activity (travel distance) in 5 min epochs over 30 min", "setting": "[10]", "result": "no significant differences; also recorded: not altered"},
      {"measurement": "implantation site", "setting": "[11]; end of 28-day study", "result": "no signs of adverse effects"},
      {"measurement": "adverse outcomes throughout the study", "setting": "[11]; implants with 0, 1, 5 or 10% of 4-52, 28 days", "result": "No adverse outcomes"},
      {"measurement": "body weight gain", "setting": "[11]; implants with 1, 5, 10% 4-52 vs sham, 28 days", "result": "No significant differences"},
      {"measurement": "other organ weights", "setting": "[11]; subcutaneous 4-52 exposure, 28 days", "result": "no significant effects; also recorded: no other organ weights were affected"},
      {"measurement": "relative liver weight (% of body weight)", "setting": "[11]; subcutaneous 4-52 exposure, 28 days, p < 0.001", "result": "decreased dose-dependently; also recorded: significant decrease"},
      {"measurement": "In vitro release: 4-52 remaining in the implant (%)", "setting": "[12]; High group, 10% load", "result": "5.2 ± 1.1", "unit": "%"},
      {"measurement": "In vitro release: 4-52 remaining in the implant (%)", "setting": "[12]; Low group, 1% load", "result": "3.4 ± 0.9", "unit": "%"},
      {"measurement": "In vitro release: 4-52 remaining in the implant (%)", "setting": "[12]; Medium group, 5% load", "result": "2.9 ± 1.8", "unit": "%"}
    ]},
    {"smiles": "Clc1ccc(-c2cc(Cl)c(Cl)c(Cl)c2)cc1Cl", "note": "[PCB 126]", "values": [
      {"measurement": "released from polymeric implants in vivo", "setting": "[1]", "result": 49, "unit": "%"},
      {"measurement": "liver weights compared to sham controls", "setting": "[13]", "result": "significantly increased"}
    ]}
  ]
}
